Measurements gathered from unrelated publications.
Each line is one published result; the experiments were not run side by side. Values after ≈ are worked out from the molar mass of the structure shown.

| Structure (SMILES) | organism | assay | test system | conditions | endpoint | result |
| --- | --- | --- | --- | --- | --- | --- |
| COc1ccc(C=NNC(=S)Nc2cccnc2)cc1OC | Leishmania major | parasite growth, MTT |  | 72 h, promastigote | IC50 | 1080 µM |
| CN1CCN(c2ccc(-c3ccc4nncc(Nc5cnccn5)c4c3)cc2)CC1 | Leishmania major | parasite growth |  | intracellular, amastigote | EC50 | > 13 µM |
| CC(=O)NC[C@H]1CN(c2ccc(N3CCOCC3)c(F)c2)C(=O)O1 | Enterococcus faecalis | microbial growth, broth dilution |  | clinical isolate | MIC90 | 1 µg/mL |
| CC(=O)N1CCN(c2ccc(OCC3COC(Cn4ccnc4)(c4ccc(Cl)cc4Cl)O3)cc2)CC1 (stereo not shown) | Aspergillus glaucus | microbial growth, broth dilution |  | 48 h | MIC | 7.8 µg/mL |
| Cc1c2c(nn1C)CSCc1cc(n(C)n1)CSc1cc(c3ccccc3c1)OCCCc1c(C(=O)O)n(C)c3c-2c(Cl)ccc13 | Enterococcus faecalis | microbial growth, broth dilution |  | clinical isolate | MIC90 | 25 µM |
| CC[C@H]1OC(=O)[C@H](C)[C@@H](O[C@H]2C[C@@](C)(OC)[C@@H](O)[C@H](C)O2)[C@H](C)[C@@H](O[C@@H]2O[C@H](C)C[C@H](N(C)C)[C@H]2O)[C@](C)(O)C[C@@H](C)/C(=N\OCOCCOC)[C@H](C)[C@@H](O)[C@]1(C)O | Enterococcus faecalis | microbial growth |  | clinical isolate | MIC50 | > 128 µg/mL |
| CCCCCCCCN=c1ccn(CCCCCCCCCCn2ccc(=NCCCCCCCC)cc2)cc1 | Enterococcus faecalis | microbial growth |  |  | MIC | 0.5 µM |
| C=C[C@]1(C)C[C@@H](OC(=O)CS[C@@H]2C[C@H]3CC[C@@H](C2)N3C)[C@]2(C)[C@H](C)CC[C@]3(CCC(=O)[C@H]32)[C@@H](C)[C@@H]1O | Enterococcus faecalis | microbial growth |  | clinical isolate | MIC90 | > 128 µg/mL |
| CNC(=S)NN=Cc1ccc(OC)c(OC)c1 | Leishmania major | parasite growth | J774.A1 | 72 h, intracellular, amastigote | IC50 | 60 µM |
| COc1ccc(Nc2cnnc3cc(-c4cnc(N5CCCN(C)CC5)nc4)ccc23)cc1Cl | Leishmania major | parasite growth |  | intracellular, amastigote | EC50 | > 2.1 µM |
| C[C@@H]1[C@H](O)[C@@H](C)/C=C/C=C/C=C/C=C/C=C/C=C/C=C/[C@H](O[C@@H]2O[C@H](C)[C@@H](O)[C@H](N)[C@@H]2O)C[C@@H]2O[C@](O)(C[C@@H](O)C[C@@H](O)[C@H](O)CC[C@@H](O)C[C@@H](O)CC(=O)O[C@H]1C)C[C@H](O)[C@H]2C(=O)O | Leishmania major | parasite growth | J774.A1 | 72 h, intracellular, amastigote | IC50 | 17.5 µM |
| CN1CCN(c2ccc(-c3ccc4nncc(Nc5ncccn5)c4c3)cc2)CC1 | Leishmania major | parasite growth |  | intracellular, amastigote | EC50 | > 2.5 µM |
| CC1(C)S[C@@H]2[C@H](NC(=O)[C@H](N)c3ccccc3)C(=O)N2[C@H]1C(=O)O | Enterococcus faecalis | microbial growth, broth dilution | ATCC19433 | 12 h | MIC | 0.5 µg/mL |
| C/C(=N\C(=S)/N=C(\C)c1c(O)c2ccccc2oc1=O)c1c(O)c2ccccc2oc1=O | Aspergillus glaucus | microbial growth, broth dilution |  | 48 h | MIC | 31.2 µg/mL |
| CNC(=S)NN=Cc1ccc([N+](=O)[O-])cc1 | Leishmania major | parasite growth, MTT |  | 72 h, promastigote | IC50 | 160 µM |
| C/C(=N\C1CCCCC1/N=C(\C)c1c(O)c2ccccc2oc1=O)c1c(O)c2ccccc2oc1=O (stereo not shown) | Aspergillus glaucus | microbial growth, broth dilution |  | 48 h | MIC | 31.2 µg/mL |

| Structure (SMILES) | organism | assay | test system | conditions | endpoint | result |
| --- | --- | --- | --- | --- | --- | --- |
| COc1ccc(Nc2cnnc3ccc(-c4ccc(N5CCN(C)CC5)cc4)cc23)nc1 | Leishmania major | parasite growth |  | intracellular, amastigote | EC50 | > 23 µM |
| COc1c(N2C[C@@H]3CCCN[C@@H]3C2)c(F)cc2c(=O)c(C(=O)O)cn(C3CC3)c12 | Enterococcus faecalis | microbial growth, broth dilution |  | clinical isolate | MIC90 | 1 µg/mL |
| Cc1ccc(Nc2cnnc3ccc(-c4ccc(N5CCN(C)CC5)cc4)cc23)cn1 | Leishmania major | parasite growth |  | intracellular, amastigote | EC50 | > 24 µM |
| COc1ccc(C=NNC(=S)Nc2cccnc2)cc1 | Leishmania major | parasite growth | J774.A1 | 72 h, intracellular, amastigote | IC50 | 892 µM |
| CC1(C)S[C@@H]2[C@H](NC(=O)[C@H](N)c3ccccc3)C(=O)N2[C@H]1C(=O)O | Enterococcus faecalis | microbial growth |  | clinical isolate | MIC90 | > 128 µg/mL |
| C/C(=N\NC(=O)/N=C(\C)c1c(O)c2ccccc2oc1=O)c1c(O)c2ccccc2oc1=O | Aspergillus glaucus | microbial growth, broth dilution |  | 48 h | MIC | 125 µg/mL |
| CN1CCCN(c2ncc(-c3ccc4nncc(Nc5cnccn5)c4c3)cn2)CC1 | Leishmania major | parasite growth |  | intracellular, amastigote | EC50 | > 24 µM |
| S=C(NN=Cc1ccc(Br)cc1)Nc1cccnc1 | Leishmania major | parasite growth, MTT |  | 72 h, promastigote | IC50 | 891 µM |
| Cc1ccc(Nc2cnnc3cc(-c4cnc(N5CCCN(C)CC5)nc4)ccc23)cn1 | Leishmania major | parasite growth |  | intracellular, amastigote | EC50 | > 23 µM |
| CN[C@H](CC(C)C)C(=O)N[C@H]1C(=O)N[C@@H](CC(N)=O)C(=O)N[C@H]2C(=O)N[C@H]3C(=O)N[C@H](C(=O)N[C@H](C(=O)O)c4cc(O)cc(O)c4-c4cc3ccc4O)[C@H](O)c3ccc(c(Cl)c3)Oc3cc2cc(c3O[C@@H]2O[C@H](CO)[C@@H](O)[C@H](O)[C@H]2O[C@H]2C[C@](C)(N)[C@H](O)[C@H](C)O2)Oc2ccc(cc2Cl)[C@H]1O | Enterococcus faecalis | microbial growth, broth dilution |  | clinical isolate | MIC50 | 2 µg/mL (≈ 1.38 µM) |
| OC(Cn1cncn1)(Cn1cncn1)c1ccc(F)cc1F | Aspergillus fumigatus | microbial growth, broth dilution | AF293 | 48 h | MIC | > 64 µg/mL |
| CNC(=S)NN=Cc1ccc(F)cc1 | Leishmania major | parasite growth | J774.A1 | 72 h, intracellular, amastigote | IC50 | 319 µM |
| C/C(=N\C(=O)/N=C(\C)c1c(O)c2ccccc2oc1=O)c1c(O)c2ccccc2oc1=O | Aspergillus glaucus | microbial growth, broth dilution |  | 48 h | MIC | 62.5 µg/mL |
| CNC(=S)NN=Cc1ccc(C)cc1 | Leishmania major | parasite growth | J774.A1 | 72 h, intracellular, amastigote | IC50 | 1110 µM |
| CN1CCN(c2ccc(-c3ccc4c(Nc5ncccn5)cnnc4c3)cc2)CC1 | Leishmania major | parasite growth |  | intracellular, amastigote | EC50 | > 12.6 µM |
